According to ChEMBL document CHEMBL4130582, “Total Synthesis of Reniochalistatin E” (J Nat Prod, 2017):
Residues, ends and D or L forms follow the SMILES beside them. *: point of attachment. Boc = CC(C)(C)OC(=O)*

Assays:
Format in all cases: functional, cell-based
HeLa = experiment: Cytotoxicity against human HeLa cells after 72 hrs by Alamar Blue assay
Summary of the method: (§1)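 A549 or HeLa cells in RPMI1640 + 10% FBS at 37 °C, 5% CO2. Seeded 1500 cells/well and left to adhere 2−3 h, then given compound diluted from DMSO stock in media (31.6 nM to 200 μM), in triplicate. After 69 h, Alamar Blue was added for 3 h more; fluorescence read at ex 560/em 590 nm. Doxorubicin and etoposide served as positive controls, untreated wells as negative. IC50 taken from ≥3 independent experiments.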

[1] = Cytotoxicity against human MM1R cells after 72 hrs by Alamar Blue assay; settings: MM.1R
Summary of the method: (§2)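 Nonadherent cells in RPMI1640 + 10% FBS at 37 °C, 5% CO2. Compound from DMSO stock was diluted in media (31.6 nM to 200 μM) and plated in triplicate; cells (2000/well) were added afterwards. After 69 h, Alamar Blue was added for 3 h more; fluorescence read at ex 560/em 590 nm. Doxorubicin and etoposide served as positive controls. IC50 taken from ≥3 independent experiments.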

RPMI-8226 = experiment: Cytotoxicity against human RPMI8226 cells after 72 hrs by Alamar Blue assay; settings: RPMI-8226, 72 h; summary of the method: as §2
A549 = experiment: Cytotoxicity against human A549 cells after 72 hrs by Alamar Blue assay; settings: A549, 72 h; summary of the method: as §1
[2] = Cytotoxicity against human MiaPaCa cells after 72 hrs by Alamar Blue assay; settings: MIA PaCa-2, 72 h
Summary of the method: as §1, with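 “Mia PaCa-2” for “A549 or HeLa cells”, “DMEM” for “RPMI1640”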

U-937 = experiment: Cytotoxicity against human U937 cells after 72 hrs by Alamar Blue assay; settings: U-937, 72 h; summary of the method: as §2

Molecule | IC50 (HeLa) [µM] | IC50 [1] [µM] | IC50 (RPMI-8226) [µM] | IC50 (A549) [µM] | IC50 [2] [µM] | IC50 (U-937) [µM]
CC[C@H](C)[C@H](NC(=O)OC(C)(C)C)C(=O)N1CCC[C@H]1C(=O)N[C@@H](CC(C)C)C(=O)N[C@@H](Cc1c[nH]c2ccccc12)C(=O)N1CCC[C@H]1C(=O)N[C@H](C(=O)N[C@H](C(=O)N1CCC[C@H]1C(=O)OC)[C@@H](C)CC)C(C)C (Boc-IPLWPVIP-OMe) | > 20 | > 20 | > 20 | > 20 | > 20 | > 20
CC[C@H](C)[C@H](NC(=O)[C@@H](NC(=O)[C@@H]1CCCN1C(=O)OC(C)(C)C)C(C)C)C(=O)N1CCC[C@H]1C(=O)N[C@H](C(=O)N1CCC[C@H]1C(=O)N[C@@H](CC(C)C)C(=O)N[C@@H](Cc1c[nH]c2ccccc12)C(=O)OC)[C@@H](C)CC (Boc-PVIPIPLW-OMe) | > 20 | > 20 | > 20 | > 20 | 19.1 | > 20
CC[C@H](C)[C@@H]1NC(=O)[C@H](C(C)C)NC(=O)[C@@H]2CCCN2C(=O)[C@H](Cc2c[nH]c3ccccc23)NC(=O)[C@H](CC(C)C)NC(=O)[C@@H]2CCCN2C(=O)[C@H]([C@@H](C)CC)NC(=O)[C@@H]2CCCN2C1=O (cyclo(IPIPLWPV)) | 16.9 | > 11.2 | 4.5 | > 20 | > 20 | 12.4
H-IPLWPVIP-OH | 18.4 | > 20 | 16.4 | > 20 | > 20 | > 20
H-PVIPIPLW-OH | > 20 | > 20 | > 20 | > 20 | > 20 | 9.5
